Test results from paper PMC9173812 (Proceedings of the National Academy of Sciences of the …, 2022).

Key:
[1] = biological target: T1, 5-HT7R (Homo sapiens, UniProt P34969); type: cell-based; conditions: 10 µM ligand, 2 to 60 min, Western blot
Summary of the method: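 HEK-293 cells stably expressing h5-HT7R were exposed to 10 µM ligand for 2 to 60 min, or to rising concentrations for 7 min. Lysates were run on 10% SDS-PAGE, transferred to PVDF and blocked in 5% milk in TBS-T (pH 7.4), then probed for phospho-ERK1/2. Bands were quantified by densitometry; three independent experiments, mean ± SEM.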

[2] = test system: thermal nociception; experiment: Tail immersion test; type: in vivo; conditions: 5 mg/kg s.c.
Summary of the method: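 Male mice (8–14 wk; C57BL/6 or 5-HT7R−/− on C57BL/6 background) received test compound 5 mg/kg by tail s.c. injection. Vehicle was 20% DMSO and 5% Tween 80 in PBS. Some groups were also given 5-HT7R antagonist 5 mg/kg i.p. Tail immersion latency in 50 ± 2 °C water was measured 10 min (T0) and 40 min (T30) post-injection.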

[3] = Pharmacokinetic study in plasma and brain; type: in vivo; conditions: 5 mg/kg s.c., C57BL/6 mice
[4] = biological target: T1, 5-HT7R; type: cell-based
Summary of the method: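 HEK-293 cells stably expressing h5-HT7R, grown in DMEM with 10% dialyzed FCS and penicillin/streptomycin. Cells were preincubated with a 5-HT7R antagonist (10 µM, 10 min) or the PKA inhibitor H89 before 10 µM ligand. Lysates were read by AlphaScreen SureFire p-ERK1/2 and p-c-SRC kits, or by Western blot with densitometry. Three independent experiments; mean ± SEM.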

[5] = biological target: T1, 5-HT7R; experiment: cAMP accumulation; type: cell-based; conditions: ligand alone
[6] = test system: formalin-induced hindpaw licking; experiment: Formalin test; type: in vivo; conditions: rats, Serodolin 10 mg/kg s.c., morphine 4 mg/kg s.c.
[7] = pretreatment, Serodolin 10 µM 7 min, AlphaScreen

T1 sequence (P34969 1-432): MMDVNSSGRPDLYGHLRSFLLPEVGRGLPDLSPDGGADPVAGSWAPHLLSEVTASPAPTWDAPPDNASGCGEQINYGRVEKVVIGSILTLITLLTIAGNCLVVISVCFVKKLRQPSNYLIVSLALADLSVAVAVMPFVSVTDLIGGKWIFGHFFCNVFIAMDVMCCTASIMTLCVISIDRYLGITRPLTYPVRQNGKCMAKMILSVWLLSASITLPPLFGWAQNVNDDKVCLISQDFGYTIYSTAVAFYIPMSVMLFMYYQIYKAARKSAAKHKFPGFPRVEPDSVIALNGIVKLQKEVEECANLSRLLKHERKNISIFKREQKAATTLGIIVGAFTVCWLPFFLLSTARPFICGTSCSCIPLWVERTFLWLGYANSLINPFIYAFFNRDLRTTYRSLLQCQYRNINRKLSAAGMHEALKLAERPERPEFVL

O=C1Nc2cccc3c2C1(CCCCN1CC=C(c2ccccc2)CC1)CCC3 (stereo not shown) [DR4004]
induction of ERK phosphorylation [1]: none of them were able to induce ERK activation

Cc1nn(C)c(C)c1-c1cccc(CCN(C)C)c1 [E55888]
antinociceptive effect in 5-HT7R KO mice [2]: did not exert any antinociceptive effect | induction of ERK phosphorylation [1]: induce ERK phosphorylation | time after which compound is eliminated / undetectable in plasma and brain [3]: 120 min | maximum of detection in brain ([3]; brain): 1.4 ± 0.2 µg/mL | maximum of detection in plasma ([3]; plasma): 6.1 ± 0.5 µg/mL | phosphorylation of c-SRC kinase at Tyr416 ([4]; 10 µM, 7 min, Western blot): could not be observed after 5-CT or E55888 stimulation | effect on cAMP when tested alone [5]: induced a concentration-dependent accumulation of cAMP

CC(C)(C)n1nc(-c2ccc(Cl)cc2)c2c(N)ncnc21 [PP2]
block of Serodolin-induced ERK phosphorylation [4, 7]: 99% | block of Serodolin-induced c-SRC phosphorylation [4, 7]: 100%

Nc1ncnc2c1cnn2-c1ccccc1 [PP3]
effect on Serodolin-induced ERK and c-SRC phosphorylation ([4]; pretreatment, AlphaScreen): inactive

CN1CC[C@]23c4c5ccc(O)c4O[C@H]2[C@@H](O)C=C[C@H]3[C@H]1C5 [morphine]
inhibitory effect on licking, early phase (vs vehicle-treated group) ([6]; 0 to 5 min, not significant): −57% | inhibition of licking, late phase (vs vehicle-treated group) ([6]; 17 to 27 min): −64%
